Test results as given in ChEMBL document CHEMBL1123282, “Antiinflammatory activity of substituted 6-hydroxypyrimido[2,1-f]purine-2,4,8(1H,3H,9H)-triones. Atypical nonsteroidal antiinflammatory agents” (J Med Chem, 1986).

System: Rattus norvegicus
Assay: In vivo antiinflammatory activity against rats by RPAR(reverse passive Arthus reaction) synovitis method
Format: functional
Set-up: concentration or dose not given beside the values
Outline: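 Lewis rats, oral drug or placebo 1 h before iv BSA (2.28 mg in saline), then intraarticular rabbit anti-BSA (0.54 mg) into one knee and saline into the other, under light anesthesia. Second oral dose at 3 h; the total of both doses is the calculated dose. About 17 h after induction, subpatellar tissue with synovium is excised and weighed. Response is antibody-minus-saline knee weight, tested by analysis of variance.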

Row | SMILES | Inhibition [%]
1 | Cn1c(=O)c2c(nc3n(Cc4ccccc4)c(O)c(CC(=O)O)c(=O)n23)n(C)c1=O | 11
2 | CN(C)CCc1c(O)n(Cc2ccccc2)c2nc3c(c(=O)n(C)c(=O)n3C)n2c1=O | 0
3 | Cc1c(O)n(-c2ccccc2)c2nc3c(c(=O)n(C)c(=O)n3C)n2c1=O | 14
4 | CCSCCc1c(O)n(Cc2ccccc2)c2nc3c(c(=O)n(C)c(=O)n3C)n2c1=O | 0
5 | CCCCc1c(O)n(Cc2ccc(F)cc2)c2nc3c(c(=O)n(CCCC)c(=O)n3CCCC)n2c1=O | 6
6 | CCCCc1c(O)n(Cc2ccccc2)c2nccn2c1=O | 17
7 | CCCc1c(O)n(Cc2ccc(Cl)cc2)c2nc3c(c(=O)n(C)c(=O)n3C)n2c1=O | 53
8 | CC(=O)Nc1c(O)n(Cc2ccccc2)c2nc3c(c(=O)n(C)c(=O)n3C)n2c1=O | 20
9 | Cc1c(O)n(CCc2ccccc2)c2nc3c(c(=O)n(C)c(=O)n3C)n2c1=O | 14
10 | CCCc1c(O)n(-c2ccc(F)cc2)c2nc3c(c(=O)n(C)c(=O)n3C)n2c1=O | 27
11 | CCO/C(O)=c1\c(=O)n(Cc2ccccc2)c2nc3c(c(=O)n(C)c(=O)n3C)n2c1=O | 0
12 | Cn1c(=O)c2c(nc3n(Cc4ccc(F)cc4)c(O)c(Cc4ccccc4)c(=O)n23)n(C)c1=O | 10
13 | CCS(=O)(=O)CCc1c(O)n(Cc2ccccc2)c2nc3c(c(=O)n(C)c(=O)n3C)n2c1=O | 6
14 | CCCCc1c(O)n(-c2ccccc2)c2nc3c(c(=O)n(C)c(=O)n3C)n2c1=O | 11
15 | CCCCn1c(=O)c2c(nc3n(Cc4cccs4)c(O)c(CCC)c(=O)n23)n(CCCC)c1=O | 14
16 | COC(=O)Cc1c(O)n(Cc2ccccc2)c2nc3c(c(=O)n(C)c(=O)n3C)n2c1=O | 14
17 | CCCCC1C(=O)N(Cc2ccccc2)c2nc3ccccc3n2C1=O (stereo unspecified) | 0
18 | CCCCn1c(=O)c2c(nc3n(CCc4ccccc4)c(O)c(CCC)c(=O)n23)n(CCCC)c1=O | 0

Row | SMILES | Inhibition [%]
19 | CCCCn1c(=O)c2c(nc3n(Cc4ccc(F)cc4)c(O)c(CCC)c(=O)n23)n(CCCC)c1=O | 8
20 | CC(C)c1c(O)n(CCc2ccccc2)c2nc3c(c(=O)n(C)c(=O)n3C)n2c1=O | 17
21 | CC(=O)OCCc1c(O)n(Cc2ccccc2)c2nc3c(c(=O)n(C)c(=O)n3C)n2c1=O | 1
22 | CCCCn1c(=O)c2c(nc3n(Cc4ccccc4)c(O)c(C)c(=O)n23)n(CCCC)c1=O | 27
23 | CC[S+]([O-])CCc1c(O)n(Cc2ccccc2)c2nc3c(c(=O)n(C)c(=O)n3C)n2c1=O (stereo unspecified) | 0
24 | CCCCn1c(=O)c2c(nc3n(Cc4ccccc4)c(O)c(CCC)c(=O)n23)n(CCCC)c1=O | 12
25 | Cn1c(=O)c2c(nc3n(Cc4ccccc4)c(O)c(CCO)c(=O)n23)n(C)c1=O | 17
26 | Cc1c(O)n(Cc2ccccc2)c2nc3c(c(=O)n(C)c(=O)n3C)n2c1=O | 8
27 | CCCc1c(O)n(Cc2ccc(OC)cc2)c2nc3c(c(=O)n(C)c(=O)n3C)n2c1=O | 11
28 | CCCCn1c(=O)c2c(nc3n(Cc4ccc(OC)cc4)c(O)c(CCC)c(=O)n23)n(CCCC)c1=O | 5
29 | Cn1c(=O)c2c(nc3n(Cc4ccccc4)c(O)cc(=O)n23)n(C)c1=O | 11
30 | CC(C)c1c(O)n(Cc2ccccc2)c2nc3c(c(=O)n(C)c(=O)n3C)n2c1=O | 0
31 | CCOCCc1c(O)n(Cc2ccccc2)c2nc3c(c(=O)n(C)c(=O)n3C)n2c1=O | 8
32 | Cn1c(=O)c2c(nc3n(Cc4ccccc4)c(O)c(N)c(=O)n23)n(C)c1=O | 11
33 | Cc1c(O)n(Cc2ccc(Cl)cc2)c2nc3c(c(=O)n(C)c(=O)n3C)n2c1=O | 28
34 | Cn1c(=O)c2c(nc3n(Cc4ccccc4)c(O)c(Cc4ccccc4)c(=O)n23)n(C)c1=O | 16
35 | CCCc1c(O)n(Cc2ccccn2)c2nc3c(c(=O)n(C)c(=O)n3C)n2c1=O | 17
36 | CC(C)Cc1c(O)n(Cc2ccccc2)c2nc3c(c(=O)n(C)c(=O)n3C)n2c1=O | 17
